Bioassay records: PubChem BioAssay, Broad Institute
DENV2 CPE rescue: inhibitors of DENV2 cytopathic effect | DENV2-infected cells, cytopathic effect rescue, plate reader | CPE inhibition, % at 9.99 µM | 1.7% of 350,000 active; in the data active = CPE inhibition above about 20%, passing the limit was not always enough; inconclusive = no clear call, values can overlap the other calls; tested in BHK-21 cells
ERAP1 inh: ERAP1 (human) enzyme inhibition | recombinant ERAP1, Leu-AMC fluorescence, 60 min | inhibition, % at 10.7 µM | 0.15% of 340,000 active | AID 652197;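 active = mean replicate inhibition of at least 30%, or all replicates individually reaching that 30% level; inactive = mean below 30% and not every replicate reaching it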
Target sequence (Q9NZ08 whole entry, looked up): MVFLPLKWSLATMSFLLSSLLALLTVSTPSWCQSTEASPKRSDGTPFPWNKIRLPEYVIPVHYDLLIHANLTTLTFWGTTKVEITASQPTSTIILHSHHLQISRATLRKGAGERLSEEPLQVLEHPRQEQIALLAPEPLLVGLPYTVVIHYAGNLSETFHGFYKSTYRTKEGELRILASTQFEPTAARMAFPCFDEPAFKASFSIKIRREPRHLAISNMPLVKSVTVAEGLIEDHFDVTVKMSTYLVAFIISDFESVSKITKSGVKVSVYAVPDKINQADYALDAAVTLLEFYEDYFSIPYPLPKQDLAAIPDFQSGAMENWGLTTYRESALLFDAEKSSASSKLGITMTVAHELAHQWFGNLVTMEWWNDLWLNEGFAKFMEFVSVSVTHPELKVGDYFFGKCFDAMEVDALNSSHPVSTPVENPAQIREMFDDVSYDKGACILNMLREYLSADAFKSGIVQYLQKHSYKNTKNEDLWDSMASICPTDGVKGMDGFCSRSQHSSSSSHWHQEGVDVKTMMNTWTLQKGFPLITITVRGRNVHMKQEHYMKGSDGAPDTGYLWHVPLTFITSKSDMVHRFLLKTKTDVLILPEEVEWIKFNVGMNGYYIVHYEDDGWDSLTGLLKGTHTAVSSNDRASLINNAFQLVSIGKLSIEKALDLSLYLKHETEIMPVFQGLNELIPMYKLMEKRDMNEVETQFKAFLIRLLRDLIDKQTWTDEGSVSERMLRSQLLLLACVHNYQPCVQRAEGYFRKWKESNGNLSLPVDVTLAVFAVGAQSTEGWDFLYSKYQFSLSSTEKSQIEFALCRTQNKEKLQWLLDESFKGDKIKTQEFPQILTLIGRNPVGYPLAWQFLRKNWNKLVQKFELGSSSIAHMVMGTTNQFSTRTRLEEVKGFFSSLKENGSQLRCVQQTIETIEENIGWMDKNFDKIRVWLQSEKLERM
FGF22 binding-1: FGF22 (human) thermal shift binding. AID 651658. activity (Tm shift, normalised), % at 9.99 µM. recombinant FGF22 thermal shift, SYPRO orange fluorescence; percent of sucrose octasulfate shift, DMSO zero. 1.5% of 340,000 active;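 active = mean Tm shift, scaled 0 neutral to 100 positive control, at about 1.3% or above, every replicate too, limit read from the data; inconclusive = no clear call, values can overlap the other calls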
E-selectin induc: induces E-selectin expression in human endothelial cells | P16581 | HUVEC E-selectin immunofluorescence imaging; normalized: neutral wells 0, TNF-alpha wells 100 | activation, % at 7.58 µM | 0.37% of 260,000 active;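 active = mean E-selectin-positive cell signal at least 10% of the positive control, reached in at least 60% of replicates, without over 20% cell loss; inconclusive = no rule given, readout overlaps actives, possibly toxicity-flagged; inactive = the rest, including those meeting only one limit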
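Read-out basis: % PE-positive cells; Test system: HUVEC primary endothelial cells; Technique: immunofluorescence imaging; Dosing: single-point compound dose.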
F508del corr: CFTR F508del correction in bronchial cells; CFBE cells, YFP halide quenching; stimulated with forskolin plus potentiator P3; % fluorescence drop versus neutral controls; activity (quench increase), % at 7.58 µM; 0.36% of 350,000 active; AID 720511;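 active = mean added fluorescence quench of at least 8% versus neutral control, with both replicates also reaching 8%; inconclusive = only one of the mean or replicate conditions met; inactive = mean below 8% and not both replicates reaching 8%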;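 note: cells transiently co-express mutant CFTR-F508del with the halide-sensitive YFP; corrector assay measuring rescue of mutant channel to the surface after 24 h compound exposure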
FGF22 binding-2: binders of human FGF22 by thermal shift. thermal shift activity, °C (ΔTm) at 38 µM. shares compounds with FGF22 binding-1. recombinant FGF22 thermal shift, SYPRO orange fluorescence. 2% of 1,000 active. AID 720646;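 active = fitted rise in melting shift crosses a set limit at or below the top valid dose tested; inconclusive = flat fit at mid-level activity, or a poor quality fit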
FGF22 TSA: FGF22 (human) binding by thermal shift; Tm shift (activity), % at 38 µM; 50 tested, under 10 active; AID 743017; shares compounds with FGF22 binding-1; Thermal shift assay, SYPRO orange, melting temperature shift;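 active = compounds whose fitted dose curve of melting temperature shift rises past a set threshold within the tested doses; inconclusive = flat curve at moderate activity, or poor curve fit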
TSA no protein: counter-screen for FGF22 binders: compound-only thermal shift, no protein. 2% of 1,000 active. compound-only SYPRO orange thermal shift counter-screen. AID 743019. shares compounds with FGF22 binding-1. AC50, µM (highest dose often 38 µM);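 active = rising signal whose fitted curve reaches the 0.54 level within the top valid dose, showing a melting point, actives reach about 13 µM in these data; inactive = the rest, including activity in the opposite direction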; note: value is where the raw curve crosses a fixed level and not half-maximal
Of the large screens only hits and unclear results are named; the others gave an inactive call (follow-up assays come after a bar, where shown). Rows were chosen to be rich in hits. Some 3.7% of all compounds tested hit in one or more screens of this group.

COc1ccc(N2CCN(CCOc3ccc4c(C)cc(=O)oc4c3)CC2)cc1	FGF22 binding-1 2.2 (no result: F508del corr) | TSA no protein inactive
CC(OC(=O)c1ccccc1)C(=O)NCCC1=CCCCC1 (stereo unspecified)	FGF22 binding-1 1.6 | FGF22 binding-2 inactive | TSA no protein inactive
CC(C)CC#Cc1cnc2c(c1)C(=O)N([C@H](C)CO)C[C@H](C)[C@H](CN(C)C(=O)c1cnccn1)O2	none
COc1ccc(CN2C[C@@H](O)COC[C@H]3O[C@H](CC(=O)NCCN4CCCC4)CC[C@@H]32)cc1	none
CC(C)C#Cc1ccc([C@H]2[C@@H](CO)N3C(=O)CN(C(=O)C4CCCCC4)C[C@@H]23)cc1	DENV2 CPE rescue inconclusive, FGF22 binding-1 1.9 | FGF22 binding-2 inactive | TSA no protein inactive
Cc1ccc(S(=O)(=O)Nc2ccc3c(c2)C(=O)N([C@H](C)CO)C[C@@H](C)[C@@H](CN(C)CC2CCCCC2)OCCCC[C@@H](C)O3)cc1	none
CC(C)C#Cc1ccc([C@@H]2[C@@H](CO)N3C(=O)CN(C(=O)C4CCCCC4)C[C@@H]23)cc1	FGF22 binding-1 1.3 | FGF22 binding-2 inactive | TSA no protein inactive
C[C@@H]1CN([C@@H](C)CO)C(=O)c2cc(Br)cnc2O[C@H]1CN(C)CC1CCCC1	none
COc1ccccc1-c1cnc2c(c1)C(=O)N([C@@H](C)CO)C[C@H](C)[C@H](CN(C)C(=O)c1cccnc1)O2	FGF22 binding-1 1.9 | FGF22 binding-2 inactive | TSA no protein inactive
O=C(NNC(=O)c1ccncc1)Nc1ccccc1	none
C[C@@H]1CN([C@H](C)CO)S(=O)(=O)c2ccc(/C=C/c3ccccc3)cc2O[C@H]1CN(C)C(=O)Nc1ccc(F)cc1	none
Cc1ccc(OCCCC(=O)Nc2ccc(S(=O)(=O)N3CCOCC3)cc2)cc1	FGF22 binding-1 2.5 | FGF22 binding-2 inactive | FGF22 TSA inactive | TSA no protein inactive
CN(Cc1ccccc1)C(=O)c1nc2ccccn2c1CNCCCOc1cccnc1	none
Cc1nc2ccccc2c2oc(C(=O)NCc3ccc4c(c3)OCO4)cc12	FGF22 binding-1 11 | FGF22 binding-2 inactive | TSA no protein 6.3µM
Cc1noc(C)c1NC(=O)N(C)C[C@H]1Oc2c(NC(=O)c3cnccn3)cccc2C(=O)N([C@H](C)CO)C[C@H]1C	none
Cc1ccc(S(=O)(=O)N(C)C[C@H]2Oc3ncc(Br)cc3C(=O)N([C@@H](C)CO)C[C@H]2C)cc1	FGF22 binding-1 5.3 | FGF22 binding-2 inactive | TSA no protein inactive
Oc1cccc2ccc(/C=C/c3ccccc3Cl)nc12	none
COc1ccc(Br)cc1S(=O)(=O)Nc1ncccc1C	FGF22 binding-1 1.5 (no result: E-selectin induc) | FGF22 binding-2 inactive | TSA no protein inactive
COc1cccc(C(=O)Nc2ccc3c(c2)C(=O)N(C)[C@H]2CC[C@H](CC(=O)NCC(F)(F)F)O[C@@H]2CO3)c1	none
N#C[C@@H]1[C@@H](c2ccccc2C2=CCCC2)[C@H](CO)N1C(=O)C1CCOCC1	none
CCC(=O)N1CC2(CCN(Cc3nccs3)CC2)c2c(n(C)c3cc(OC)ccc23)[C@@H]1CO	FGF22 binding-1 1.3 | FGF22 binding-2 inactive | TSA no protein inactive
CO[C@H]1CN(C)C(=O)c2ccc(NC(=O)c3ccc(F)cc3)cc2OC[C@@H](C)N(C)C[C@H]1C	none (no result: DENV2 CPE rescue, ERAP1 inh, FGF22 binding-1)
O=C(CNC(=O)c1ccco1)OCC(=O)c1ccccc1Cl	none (no result: E-selectin induc)
COc1ccc2c3c([nH]c2c1)[C@H](CO)N(C(=O)c1ccc(F)cc1)CC31CCN(S(=O)(=O)c2cccs2)CC1	none (no result: ERAP1 inh, FGF22 binding-1)
CC(C)Oc1ccc(F)cc1-c1cc(C(=O)NCc2cccs2)[nH]n1	DENV2 CPE rescue inconclusive, FGF22 binding-1 1.6 | FGF22 binding-2 inactive | TSA no protein inactive
O=C(Cc1cccc(NC(=O)C2CCCN(C(=O)C3CCCC3)C2)c1)Nc1cccc(C(=O)N2CCOCC2)c1 (stereo unspecified)	none
O=C(Nc1ccc2c(c1)OCO2)c1cnn2cccnc12	FGF22 binding-1 1.9 (no result: E-selectin induc) | FGF22 binding-2 inactive | TSA no protein inactive
Cc1ccc(NC(=O)CN(C)C(C)C(=O)Nc2ccc(S(=O)(=O)N3CCCC3)cc2)cc1 (stereo unspecified)	FGF22 binding-1 13 | FGF22 binding-2 inactive | TSA no protein inactive
CO/N=C/C(NC(=O)c1ccc(C(F)(F)F)cc1)C(=O)OC (stereo unspecified)	none
CC1(C(=O)NS(=O)(=O)c2cccc(Cl)c2)CCN1C(=O)Cc1ccc(-c2ccccc2)cc1 (stereo unspecified)	FGF22 binding-1 1.9 | FGF22 binding-2 inactive | TSA no protein inactive
Cc1noc(C)c1S(=O)(=O)Nc1ccc2c(c1)CC(=O)N([C@H](C)CO)C[C@H](C)[C@@H](CN(C)Cc1ccccc1)O2	none
C[C@@H]1CN([C@H](C)CO)C(=O)c2cccc(NC(=O)C3CCCCC3)c2O[C@@H]1CN(C)C(=O)Nc1ccc2c(c1)OCO2	none
O=C(CC1SC(=O)NC1=O)Nc1ccc(Cl)cc1 (stereo unspecified)	FGF22 binding-1 6.2 (no result: E-selectin induc) | TSA no protein inactive
CC(=O)N1CC2(C1)[C@@H](c1ccc(-c3ccc(C#N)cc3)cc1)[C@H](CO)N2C(=O)C1CC1	none (no result: ERAP1 inh)
C[C@H](CO)N1C[C@H](C)[C@@H](CN(C)C)Oc2ncc(-c3cccnc3)cc2C1=O	DENV2 CPE rescue inconclusive, FGF22 binding-1 1.7 (no result: E-selectin induc) | FGF22 binding-2 inactive | TSA no protein inactive
COc1ccccc1S(=O)(=O)N1CC[C@@H]2[C@@H](CO)Nc3ccc(-c4cccc(C#N)c4)cc3[C@@H]21	none (no result: DENV2 CPE rescue, ERAP1 inh, FGF22 binding-1)
O=C(Nc1ccccc1Cl)c1ccc2ccccc2c1	none (no result: E-selectin induc)
C[C@H]1CN([C@@H](C)CO)S(=O)(=O)c2ccc(-c3ccncc3)cc2O[C@H]1CN(C)C(=O)CC1CC1	none
COc1ccccc1NC(=O)/C(N=Nc1ccc(C)c(S(=O)(=O)Nc2ccccc2Cl)c1)=C(\C)O	none
COCC(=O)N(C)C[C@@H]1Oc2cc(C#Cc3ccccc3)ccc2S(=O)(=O)N([C@@H](C)CO)C[C@H]1C	FGF22 binding-1 1.6 | FGF22 binding-2 inactive | TSA no protein inactive
O=S(=O)(O)c1cccc2cccc(Nc3ccccc3)c12	ERAP1 inh 43, FGF22 binding-1 1.5 | FGF22 binding-2 inactive | TSA no protein inactive
C[C@@H]1CN([C@@H](C)CO)C(=O)c2cc(C3=CCCCC3)cnc2O[C@H]1CN(C)C(=O)C1CCOCC1	none
